The source made the active and inactive calls.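 The calls were made as follows, unless noted: active = viability at or under a set limit in both replicates, limit being median viability minus 3 SD (cut at about 48% in these data, passing the limit was not always enough); inconclusive = at or under the limit in just one replicate; inactive = at or above the limit in both replicates.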

A short description of assay [1]: Her2 expression decrease, cell viability multiplex – SKBR3 breast tumor cells, AlphaScreen, ATP viability, primary screen (AID 461;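 active = Her2 level under about 52% in both replicate screens, with viability over 70% of control, limit read from the data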;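 as to Her2 level: lower value means less Her2 protein in the cells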;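 as to viability: percent of carrier control wells set as 100% viability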). The following applies: SKBR3 Her2 protein level, 18-24 h, measured here: SKBR3 viability, ATP luminescence, at 10 µM.
For assay [2], the target named is Receptor tyrosine-protein kinase erbB-2 (Homo sapiens) (UniProt P04626). The description is as above. The conditions noted are these: 18-24 h, at 10 µM, stronger effect = lower value.
Sequence of Receptor tyrosine-protein kinase erbB-2 (Homo sapiens) (P04626 whole entry, looked up): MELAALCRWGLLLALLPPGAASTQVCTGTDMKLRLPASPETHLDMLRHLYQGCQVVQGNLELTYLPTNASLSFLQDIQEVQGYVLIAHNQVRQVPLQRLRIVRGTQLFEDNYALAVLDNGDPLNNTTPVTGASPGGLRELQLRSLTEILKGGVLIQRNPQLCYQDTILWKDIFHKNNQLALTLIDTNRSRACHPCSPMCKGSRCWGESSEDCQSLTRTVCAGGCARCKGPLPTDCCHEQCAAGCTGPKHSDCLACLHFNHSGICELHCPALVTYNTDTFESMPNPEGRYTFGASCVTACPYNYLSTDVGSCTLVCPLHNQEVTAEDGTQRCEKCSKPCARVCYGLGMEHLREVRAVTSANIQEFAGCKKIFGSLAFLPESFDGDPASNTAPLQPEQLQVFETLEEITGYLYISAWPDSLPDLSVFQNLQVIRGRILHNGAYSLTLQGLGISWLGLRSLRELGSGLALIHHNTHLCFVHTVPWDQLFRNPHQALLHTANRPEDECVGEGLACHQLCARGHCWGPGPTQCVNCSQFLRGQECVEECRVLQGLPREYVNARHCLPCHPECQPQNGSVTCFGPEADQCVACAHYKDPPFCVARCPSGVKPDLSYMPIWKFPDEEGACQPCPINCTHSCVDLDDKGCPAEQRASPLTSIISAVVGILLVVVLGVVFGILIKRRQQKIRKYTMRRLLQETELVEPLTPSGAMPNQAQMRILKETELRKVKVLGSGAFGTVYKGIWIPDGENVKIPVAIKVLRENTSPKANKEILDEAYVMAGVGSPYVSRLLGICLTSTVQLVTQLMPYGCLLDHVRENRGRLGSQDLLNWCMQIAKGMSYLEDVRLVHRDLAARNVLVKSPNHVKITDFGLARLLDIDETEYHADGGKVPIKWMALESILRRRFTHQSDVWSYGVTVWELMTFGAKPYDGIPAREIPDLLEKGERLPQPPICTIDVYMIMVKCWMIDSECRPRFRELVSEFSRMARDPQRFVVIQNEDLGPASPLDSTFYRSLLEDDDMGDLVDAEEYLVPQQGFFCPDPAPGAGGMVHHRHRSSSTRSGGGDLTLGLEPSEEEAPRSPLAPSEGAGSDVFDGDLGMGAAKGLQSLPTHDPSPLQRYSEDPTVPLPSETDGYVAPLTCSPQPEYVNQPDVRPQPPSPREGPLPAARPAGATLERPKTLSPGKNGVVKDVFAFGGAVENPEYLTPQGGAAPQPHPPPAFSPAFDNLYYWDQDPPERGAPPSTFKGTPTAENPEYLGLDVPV
Assay [3] can be described thus: reduced viability of SK-BR-3 breast cancer cells – cell-based, 24 h, human, pilot screen (AID 572;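 active = viability at or below 10% of carrier control in both of two separate runs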;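 also: compound exposure lasted between 18 and 24 h rather than exactly 24 h; 100% = carrier-treated control wells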). The conditions noted are these: SK-BR-3 viability, CellTiter-Glo luminescence, at 10 µM, stronger effect = lower value.
Assay [4] is described as follows: HUVEC growth inhibition – cell-based, human, primary screen (AID 575;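 active = viability at or below 30% in both replicate assays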;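 also: 100% = median of untreated cell wells with 0.1% DMSO on each plate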). The following applies: HUVEC proliferation, CellTiter-Glo luminescence, 72 h; at 10 µM; stronger effect = lower value. A digest of the protocol:
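Test system: HUVEC primary cells. Quantity: 1250 endothelial cells in each well. Dosing: single-point 10 µM, DMSO 0.1% final. Incubation: 72 h treatment at 37 °C. Measured by: CTG luminescence. Control set: DMSO cell controls and MePR drug controls. Plate: collagen-coated 384-well format.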

A short description of assay [5]: H69AR cell proliferation blockers – human, duplicate replicates, primary screen (AID 580).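 Also: 100% = mean luminescence of untreated wells and 0% = no signal.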 The following applies: H69AR lung tumor cells viability, ATP luminescence, 72 h; at 10 µM; stronger effect = lower value.
A short description of assay [6]: MRP1 drug-resistance reversers in H69AR cells – cell-based, doxorubicin co-treatment, pilot screen (AID 601;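 active = viability loss from added drug above about 55%, and viability with drug at most 40%, in both replicates, limit read from the data, passing the limit was not always enough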). The conditions noted are these: CellTiter-Glo, 72 h, at 10 µM; for differential viability (reversal): stronger effect = higher value.
Assay [7] can be described thus: yeast transport mutant growth inhibition pilot in 384-well plates, post-Golgi transport modulator project (AID 636; in the data active = inhibition above about 31%). The conditions noted are these: absorbance 615 nm, about 18 h, stronger effect = higher value.
Assay [8] in a line: growth suppression of yeast trafficking mutant, preliminary HTS, modulators of trafficking downstream of Golgi apparatus project, 1536-format plate, OD 615 nm (AID 637; in the data active = inhibition above about 30%). The following applies: yeast transport mutant growth, absorbance 615 nm, 18 h; stronger effect = higher value.
Where [9] appears, read: H69AR cells + 2 uM doxorubicin, measured here: viability with 2 uM doxorubicin, stronger effect = lower value.
[10] abbreviates: H69AR cells, compound alone cytotoxicity.

Regarding `C/C(CC(O)(/C=N/O)c1ccccc1)=N\O` (stereo not given), the viability in assay [1] was 86%; in assay [3], 86% (inactive); in assay [4] it was 107% (inactive); in assay [5], 94% (inactive); in assay [6] (setting [9]), 91.1%; in assay [6] (setting [10]) it was 94%. For the same compound, the Her2 level in assay [2] was 91.5% (inactive). The differential viability (reversal) in assay [6] (H69AR cells + 2 uM doxorubicin) was 2.94% (inactive). Further, the inhibition in assay [7] is -0.26% (inactive); in assay [8], 3.77% (inactive).
`COc1ccc(N2CCN(C(=O)CCNS(=O)(=O)c3ccc(Br)s3)CC2)cc1`: the viability is 64% in assay [1]; 64% (inactive) in assay [3]; 80.1% (inactive) in assay [4]; 88.7% (inactive) in assay [5]; 92.3% in assay [6] (setting [9]); 88.7% in assay [6] (setting [10]). In addition, the Her2 level in assay [2] is 91.5% (inactive). In assay [6] (H69AR cells + 2 uM doxorubicin), the differential viability (reversal) is -3.66% (inactive). Moreover, the inhibition in assay [7] was -4.55% (inactive); in assay [8], 6.72% (inactive).
Take `O=C(O)CCC(=O)Nc1nc(-c2ccccc2)cs1`: the viability is 92% in assay [1]; 92% (inactive) in assay [3]; 98.5% (inactive) in assay [4]; 91.3% (inactive) in assay [5]; 96.1% in assay [6] (setting [9]); 91.3% in assay [6] (setting [10]). For the same compound, the Her2 level in assay [2] was 84.5% (inactive). Also, in assay [6] (H69AR cells + 2 uM doxorubicin), the differential viability (reversal) was -4.88% (inactive). Also, the inhibition in assay [7] is -6.4% (inactive); in assay [8], -1.48% (inactive).
Turning to `N#Cc1nc(-c2cccs2)oc1NCc1ccc(Cl)cc1`, the viability in assay [1] is 111%; in assay [3], 111% (inactive); in assay [4], 64.9% (inactive); in assay [5], 73.8% (inactive); in assay [6] (setting [9]), 87.9%; in assay [6] (setting [10]) it was 73.8%. Moreover, the Her2 level in assay [2] is 88.5% (inactive). Moreover, the differential viability (reversal) in assay [6] (H69AR cells + 2 uM doxorubicin) was -14.1% (inactive). Also, the inhibition in assay [7] is -5.66% (inactive); in assay [8], 0.65% (inactive).
On to `O=c1[nH]c(Nc2ccccc2)cc2ccccc12`, for which the viability is 94.5% in assay [1]; 94.5% (inactive) in assay [3]; 82.2% (inactive) in assay [4]; 101% (inactive) in assay [5]; 97.9% in assay [6] (setting [9]); 101% in assay [6] (setting [10]). Further, the Her2 level in assay [2] is 92% (inactive). The differential viability (reversal) in assay [6] (H69AR cells + 2 uM doxorubicin) was 3.34% (inactive). Further, the results for the inhibition in assay [7] and in assay [8] were 2.5% (inactive) and 14.3% (inactive), respectively.
Turning to `CC(NC(=O)c1ccc2c(c1)OCO2)C(c1cccs1)N1CCOCC1` (stereo not given), the viability in assay [1] is 97.5%; in assay [3] it was 97.5% (inactive); in assay [4], 106% (inactive); in assay [5], 105% (inactive); in assay [6] (setting [9]) it was 91.1%; in assay [6] (setting [10]), 105%. Moreover, in assay [2], the Her2 level was 82.5% (inactive). Moreover, the differential viability (reversal) in assay [6] (H69AR cells + 2 uM doxorubicin) is 13.5% (inactive). Moreover, the inhibition in assay [7] is -4.81% (inactive); in assay [8], -0.95% (inactive).
Consider `CC(=O)Nc1ccc(S(=O)(=O)n2cnc(C)c2)cc1`, for which the viability in assay [1] was 91%; in assay [3] it was 91% (inactive); in assay [4], 102% (inactive); in assay [5] it was 104% (inactive); in assay [6] (setting [9]) it was 99.6%; in assay [6] (setting [10]) it was 104%. The Her2 level in assay [2] is 93.5% (inactive). Moreover, in assay [6] (H69AR cells + 2 uM doxorubicin), the differential viability (reversal) was 3.98% (inactive). Also, the inhibition is -0.53% (inactive) in assay [7] and -5% (inactive) in assay [8].
As to `O=C(CCNC(=O)Cn1ccc2ccccc2c1=O)NCCN1CCN(c2ccccc2F)CC1`, the viability in assay [1] was 96%; in assay [3] it was 96% (inactive); in assay [4], 99.2% (inactive); in assay [5] it was 88.1% (inactive); in assay [6] (setting [9]) it was 79%; in assay [6] (setting [10]), 88.1%. Besides, the Her2 level in assay [2] was 92% (inactive). Also, the differential viability (reversal) in assay [6] (H69AR cells + 2 uM doxorubicin) is 9.11% (inactive). For the same compound, the values for the inhibition in assay [7] and in assay [8] were -4.87% (inactive) and -1.45% (inactive), respectively.
`CCOC(=O)c1cc(-c2nnc(-c3ccc(Oc4ccccc4)cc3)o2)c(C)nc1C`: the viability in assay [1] was 85%; in assay [3], 85% (inactive); in assay [4] it was 80.5% (inactive); in assay [5], 102% (inactive); in assay [6] (setting [9]), 85.7%; in assay [6] (setting [10]), 102%. Further, the Her2 level in assay [2] is 88% (inactive). In addition, the differential viability (reversal) in assay [6] (H69AR cells + 2 uM doxorubicin) is 16.7% (inactive). In addition, the values for the inhibition in assay [7] and in assay [8] were -1.6% (inactive) and -0.16% (inactive), respectively.
For the compound `Fc1ccc(-c2nnc(CN3CCN(c4ncc(C(F)(F)F)cc4Cl)CC3)o2)cc1`, the viability in assay [1] is 104%; in assay [3] it was 104% (inactive); in assay [4], 63.4% (inactive); in assay [5] it was 90.5% (inactive); in assay [6] (setting [9]) it was 91.3%; in assay [6] (setting [10]), 90.5%. The Her2 level in assay [2] was 87% (inactive). The differential viability (reversal) in assay [6] (H69AR cells + 2 uM doxorubicin) is -0.76% (inactive). The inhibition was -1.43% (inactive) in assay [7] and 3.61% (inactive) in assay [8].
Take `COCCCn1c(SCC(=O)N2CCc3ccccc32)nnc1-c1ccoc1C`: the viability in assay [1] was 108%; in assay [3], 108% (inactive); in assay [4] it was 93.8% (inactive); in assay [5], 98.4% (inactive); in assay [6] (setting [9]), 96%; in assay [6] (setting [10]) it was 98.4%. For the same compound, the Her2 level in assay [2] was 80% (inactive). In addition, the differential viability (reversal) in assay [6] (H69AR cells + 2 uM doxorubicin) is 2.4% (inactive). In addition, the inhibition in assay [7] was -4.67% (inactive); in assay [8], 0.65% (inactive).
As for `Nc1nc(CSc2nc3ccccc3[nH]2)nc(N2CCOCC2)n1`, the viability in assay [1] is 96%; in assay [3], 96% (inactive); in assay [4], 109% (inactive); in assay [5], 92.8% (inactive); in assay [6] (setting [9]) it was 91.9%; in assay [6] (setting [10]), 92.8%. Besides, the Her2 level in assay [2] is 100% (inactive). In assay [6] (H69AR cells + 2 uM doxorubicin), the differential viability (reversal) is 0.96% (inactive). Besides, the inhibition is -0.13% (inactive) in assay [7] and -3.83% (inactive) in assay [8].
For the compound `N#C[C@@H]1[C@@H]2C(=O)N(c3ccc4c(c3)OCCO4)C(=O)[C@@H]2C2c3ccccc3C=CN21` (stereo not given in full), the viability in assay [1] was 84.5%; in assay [3], 84.5% (inactive); in assay [4], 95.8% (inactive); in assay [5] it was 92.8% (inactive); in assay [6] (setting [9]), 93.6%; in assay [6] (setting [10]), 92.8%. Besides, the Her2 level in assay [2] is 72% (inactive). The differential viability (reversal) in assay [6] (H69AR cells + 2 uM doxorubicin) was -0.82% (inactive). Besides, the inhibition in assay [7] is -0.53% (inactive); in assay [8] it was -5.48% (inactive).
Turning to `Cc1n[nH]c(C)c1S(=O)(=O)Nc1ccc2c(c1)OCCO2`, the viability in assay [1] was 93%; in assay [3] it was 93% (inactive); in assay [4], 104% (inactive); in assay [5], 104% (inactive); in assay [6] (setting [9]), 89.3%; in assay [6] (setting [10]), 104%. Moreover, in assay [2], the Her2 level is 98.5% (inactive). The differential viability (reversal) in assay [6] (H69AR cells + 2 uM doxorubicin) is 14.9% (inactive). Besides, the inhibition in assay [7] was -3.42% (inactive); in assay [8], -4.29% (inactive).
Turning to `O=c1cc(C(F)F)oc2c1ccc1ccccc12`, the viability in assay [1] is 93.5%; in assay [3], 93.5% (inactive); in assay [4], 74.8% (inactive); in assay [5], 81.7% (inactive); in assay [6] (setting [9]) it was 91.6%; in assay [6] (setting [10]), 81.7%. Further, the Her2 level in assay [2] is 98.5% (inactive). Moreover, the differential viability (reversal) in assay [6] (H69AR cells + 2 uM doxorubicin) is -9.89% (inactive). For the same compound, the inhibition in assay [7] is -0.91% (inactive); in assay [8] it was 2.33% (inactive).
As for `C=CCn1c(SCc2ccc3nonc3c2)nnc1-c1cccs1`, the viability was 84% in assay [1]; 84% (inactive) in assay [3]; 85.8% (inactive) in assay [4]; 87.3% (inactive) in assay [5]; 84.7% in assay [6] (setting [9]); 87.3% in assay [6] (setting [10]). Besides, the Her2 level in assay [2] was 79.5% (inactive). Also, in assay [6] (H69AR cells + 2 uM doxorubicin), the differential viability (reversal) is 2.61% (inactive). Moreover, the values for the inhibition in assay [7] and in assay [8] were -5.47% (inactive) and 0.98% (inactive), respectively.

(Values after PubChem BioAssay.)
